The record followed here is ChEMBL document CHEMBL1141513, “Synthesis and evaluation of [123I] labeled iodovinyl amino acids syn-, anti-1-amino-3-[2-iodoethenyl]-cyclobutane-1-carboxylic acid, and 1-amino-3-iodomethylene-cyclobutane-1-carboxylic acid as potential SPECT brain tumor imaging agents” (Bioorg Med Chem Lett, 2008).

Data set [1] in a line: Drug uptake in tumor cells of Fischer rat brain transplanted with rat 9L cells. The format is ADME, cell-based. The conditions noted are these: read-out: Drug uptake. Put shortly:
(§1)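 [123I]-labelled amino acid given to Fischer rats bearing intracranially implanted 9L gliosarcoma; tumor and normal tissue radioactivity counted at 30, 60 and 120 min post injection, n=5 per time point; expressed as percent injected dose per gram tissue (%ID/g).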

The nature of data set [2]: Drug uptake in normal brain tissue in Fischer rat transplanted with rat 9L cells. It is filed as ADME, tissue-based. The essentials:
as §1

Data set [3] concerns 9L. The experiment in a line: Inhibition of drug uptake in rat 9L cells in presence of 10 mM BCH relative to control. It is filed as cell-based. The essentials: (§2)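 9L rat gliosarcoma cells incubated with [123I] tracer in HBSS for 30 min at 37°C, with or without 10 mM BCH (L-type transport inhibitor) or MeAIB (A-type inhibitor); uptake expressed as %ID per 1×10^6 cells, inhibition relative to uninhibited controls; significance by 1-way ANOVA.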

The subject of data set [4] is 9L. Nature of the data set: Inhibition of drug uptake in rat 9L cells. The format is cell-based. Put shortly:
as §2

The next data set is filed under the species Rattus norvegicus. Nature of the data set: Ratio of drug uptake in tumor to brain in Fischer rat transplanted with rat 9L cells. It is filed as ADME, organism-based. The essentials: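 Fischer rats with intracranial 9L gliosarcoma received [123I] tracer; tumor and brain radioactivity measured at 30, 60, 120 min p.i. (n=5 per time point) as %ID/g, ratio taken as tumor over brain uptake.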

Data set [5] is described as follows: Drug uptake in tumor cells in Fischer rat transplanted with rat 9L cells after 60 mins. As to conditions: read-out: Drug uptake; call rule not given here. The format is ADME, Neoplasm. Put shortly: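 Fischer rats bearing intracranially implanted 9L gliosarcoma tumours received the [123I]-labelled amino acid by injection. Radioactivity in tumour and normal tissues was counted at 30, 60 and 120 min post-injection, with n=5 per time point. Values were expressed as percent injected dose per gram tissue (%ID/g).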

For data set [6], the system named is 9L. The experiment in a line: Inhibition of drug uptake in rat 9L cells in presence of 10 mM MeAIB relative to control. The format is cell-based. Put shortly: as §2

On to `NC1(C(=O)O)CC(=C[123I])C1` (configuration not stated), for which the tissue uptake in data set [1] was 0.83 %ID/g; in data set [2] it was under 0.4 %ID/g. Further, the values for the Drug uptake in the data set on 9L [3] and with 9L [4] were 92.3% and 8.4 %ID, respectively. The Ratio in the data set listed under Rattus norvegicus amounted to 4.7.
As to `N[C@]1(C(=O)O)C[C@H](C[18F])C1`, the tissue uptake at 1 h in data set [5] amounted to 1.59 %ID/g. In the data set filed under Rattus norvegicus, the Ratio was 6.9.
As for `N[C@]1(C(=O)O)C[C@@H](/C=C/[123I])C1`, the tissue uptake in data set [1] is 0.83 %ID/g; in data set [2], under 0.4 %ID/g. The Drug uptake in the data set with 9L [3] came to 92.3%; in the data set with 9L [4] it was 8.4 %ID. In addition, the Ratio in the data set filed under Rattus norvegicus is on record as 6.5.
`N[C@]1(C(=O)O)C[C@H](/C=C/[123I])C1`: the results for the tissue uptake in data set [1] and in data set [2] were 0.83 %ID/g and under 0.4 %ID/g, respectively. Moreover, the Activity entry in the data set on 9L [6] is “Not Active”. Further, the figures for the Drug uptake with 9L [3] and with 9L [4] were 92.3% and 8.4 %ID, respectively. The Ratio in the data set listed under Rattus norvegicus is reported as 7.3.
With `N[C@]1(C(=O)O)C[C@@H](C[18F])C1`, in data set [5], the tissue uptake at 1 h was 2.5 %ID/g. Also, in the data set filed under Rattus norvegicus, the Ratio is recorded as 8.9.
On the same counts, the results for `N[C@]1(C(=O)O)C[C@@H]([18F])C1` [FLUCICLOVINE F18] are 1.72 %ID/g and 6.6.
